Hits are enriched below; roughly 1.1% of the tested compounds scored in any of these assays.
NR2E3 ag-1: NR2E3 agonists in two-hybrid cells, primary screen, cell-based, luminescence, CHO-S, Gal4-NCOR/VP16-NR2E3. inhibition of corepressor binding, % at 3.98 µM. Photoreceptor-specific nuclear receptor (Homo sapiens), Q9Y5X4. luciferase. 360,000 tested, 0.35% active;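 active = inhibition above the mean of all tested compounds plus 3 SD, cut at about 70% in these data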;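 note: 0% = DMSO with NR2E3 transfected cells and 100% = cells lacking NR2E3 construct; higher means lower luciferase signal from less NR2E3 corepressor binding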
MT1-MMP act inh: blockers of MT1-MMP proenzyme processing, primary screen, HT1080 RFP-PRO-GFP cells, GFP/RFP fluorescence; Matrix metalloproteinase-14 (Homo sapiens), P50281; GFP/RFP ratio change, % at 20 µM; GFP/RFP ratio fluorescence, overnight; percent of plate control window, DMSO zero; AID 651647, 2012; 360,000 tested, 0.061% active;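 active = GFP/RFP ratio change of at least 30% with cell ATP level not reduced by more than half and red fluorescence within 50% of control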
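Read-out: GFP/RFP fluorescence ratio; Test system: RFP-PRO-GFP reporter HT1080 cells; Compound dosing: single-point 20 µM compound, 1% DMSO; Times: overnight compound exposure at 37 °C.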
NR2E3 ag-2: inhibitors of NR2E3-RetCOR corepressor binding, primary screen, NR2E3 agonist project, biochemical, TR-FRET, GST-NR2E3, biotin-RetCOR. 1536-well. AID 2300, 2010. Photoreceptor-specific nuclear receptor (Homo sapiens), Q9Y5X4. inhibition of corepressor binding, % at 4.78 µM. 320,000 tested, 0.12% active;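 active = percent inhibition above the cutoff of mean plus 3 SD of all tested compounds, set per screening campaign, cut at about 20% in these data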;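 note: 0% = DMSO wells and 100% = biotin wells as full block of FRET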
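system = GST-tagged NR2E3 plus biotinylated RetCOR corepressor | input = 1.35 nM GST-NR2E3 | also added = 7 nM biotin-RetCOR | schedule = 5 h incubation at 4 °C | measured by = TR-FRET with europium anti-GST and streptavidin-D2, 340 nm excitation | read-out = percent loss of FRET ratio relative to control wells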
core dimer inh: inhibitors of HCV core protein dimerization, primary screen, biochemical, TR-FRET, high-throughput; TR-FRET GST/Flag-core106 dimerization, 1536-well; inhibition, % at 5 µM; 300,000 tested, 0.33% active; AID 1899, 2009;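 active = inhibition above the mean of all tested compounds plus 3 SD, set per screening campaign, cut at about 45% in these data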
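System: GST/Flag-tagged HCV core106 proteins. Incubation: compound-protein-antibody incubation 4 h at 22.5 °C. Technique: HTRF with 340 nm excitation, 617/671 nm emission. Medium: KF-containing HEPES buffer, pH 7.45, DTT, CHAPS, BSA. Read-out: inhibition (%) from 671 over 617 nm ratio. Also added: Eu(K)-anti-GST 90 ng/mL plus XL665-anti-Flag 1 µg/mL.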
DAGLB inh: DAGLB lipase inhibitors, primary screen, biochemical, fluorescence, HTS | Diacylglycerol lipase-beta (Homo sapiens), Q8NCG7 | HEK293T DAGLB membrane lysate, EnzChek fluorogenic substrate | inhibition, % at 5.17 µM | 340,000 tested, 0.059% active; in the data active = inhibition above about 34%;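 note: 0% = enzyme with vehicle and 100% = wells lacking enzyme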
Target sequence (Q8NCG7 whole entry, looked up): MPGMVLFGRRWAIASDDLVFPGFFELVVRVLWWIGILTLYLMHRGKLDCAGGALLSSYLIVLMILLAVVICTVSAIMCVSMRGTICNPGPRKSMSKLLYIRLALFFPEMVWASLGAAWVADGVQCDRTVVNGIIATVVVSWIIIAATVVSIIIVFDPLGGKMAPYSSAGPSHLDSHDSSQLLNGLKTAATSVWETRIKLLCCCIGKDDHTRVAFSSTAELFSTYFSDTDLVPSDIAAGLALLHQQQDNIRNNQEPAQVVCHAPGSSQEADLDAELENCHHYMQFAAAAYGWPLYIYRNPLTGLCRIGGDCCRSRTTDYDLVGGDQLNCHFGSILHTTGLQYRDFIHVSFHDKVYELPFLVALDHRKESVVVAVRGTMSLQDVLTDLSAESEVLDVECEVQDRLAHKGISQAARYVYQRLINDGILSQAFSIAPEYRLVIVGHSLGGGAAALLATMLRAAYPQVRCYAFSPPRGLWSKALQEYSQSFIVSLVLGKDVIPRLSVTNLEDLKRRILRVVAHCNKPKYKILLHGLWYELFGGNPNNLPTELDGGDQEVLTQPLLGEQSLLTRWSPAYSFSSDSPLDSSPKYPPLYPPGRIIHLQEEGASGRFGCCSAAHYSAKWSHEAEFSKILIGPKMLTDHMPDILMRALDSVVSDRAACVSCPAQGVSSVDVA
Vif inh: HIV Vif self-association inhibitors, primary screen, imaging, HEK293T, single point. HEK293T cells, Vif self-association by quenched fluorescence, 24 h. inhibition, % at 7.49 µM. 340,000 tested, 0.35% active; in the data active = inhibition above about 50%, passing the limit was not always enough; inconclusive = no clear call, values can overlap the other calls; inactive = below about 31%
NR2E3 ag conf: NR2E3 agonist confirmation in cells, cell-based, luminescence, CHO-S two-hybrid; inhibition, % at 3.98 µM; 2,300 tested, 51% active; AID 624378, 2012; shares compounds with NR2E3 ag-1; CHO-S mammalian two-hybrid NR2E3-NCOR, luciferase luminescence;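 active = average inhibition above a cutoff equal to the mean inhibition of all tested compounds plus one SD, cut at about 70% in these data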;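 note: 0% = DMSO in NR2E3 cells and 100% = DMSO in cells lacking NR2E3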
VP16 counter: GAL4-VP16 reporter modulators, confirmation, counter-screen for NR2E3 agonist project, cell-based, luminescence, CHO-S, high throughput; AID 624379, 2012; 2,300 tested, 29% active; inhibition, % at 3.98 µM; shares compounds with NR2E3 ag-1; CHO-S GAL4-VP16 luciferase reporter;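 active = mean inhibition above a cutoff equal to the average over all tested compounds plus one standard deviation, cut at about 70% in these data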;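 note: luciferase from a UAS reporter driven by GAL4-VP16 transactivation; 0% = DMSO with VP16-transfected cells and 100% = DMSO with cells lacking VP16; higher means less reporter light so more repression of VP16 activity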
Starred values were filed as active, the others as inactive; ? = inconclusive; / = no result shown.

SMILES | NR2E3 ag-1 | MT1-MMP act inh | NR2E3 ag-2 | core dimer inh | DAGLB inh | Vif inh | NR2E3 ag conf | VP16 counter
C[C@@H](NC(=O)[C@@H]1CCCN1C(=O)[C@@H]1CCCN1C(=O)c1ccc(Cl)cc1)c1ccccc1 | -17 | 6 | / | / | / | / | / | /
Cc1nc2c(-c3ccc(Cl)cc3)cnn2c(N)c1-c1ccc(F)cc1 | 32 | 9 | 1 | 5 | -2 | -13 | / | /
Cc1c(NS(=O)(=O)c2cccs2)cccc1-c1nc2cccnc2s1 | -49 | -1 | 0 | 8 | 0 | -20 | / | /
Cc1nn(-c2ccccc2)c(N)c1N=Nc1cccnc1 | -69 | 0 | 1 | -22 | 0 | / | / | /
COc1ccc(Cl)cc1Cn1c(C)c(C(=O)NCc2cccc([N+](=O)[O-])c2)sc1=O | 54 | 5 | / | / | / | -4 | 24 | 5
Cc1ccc(C(=O)O/N=C(\N)c2ccccn2)cc1 | -75 | 1 | 1 | -20 | -2 | 2 | / | /
Cc1nc2c(-c3ccc(F)cc3)cnn2c(N)c1-c1ccccc1 | 77* | 12 | 2 | -19 | -6 | 4 | 48 | 12
O=C1CCN(Cc2ccc(Cl)cc2Cl)C(=O)N1 | -3 | -2 | / | / | 1 | 4 | / | /
O=C(OCC(=O)N1CCN(C(=O)c2ccco2)CC1)c1cc(-c2ccc(Cl)c(Cl)c2Cl)nc2ccccc12 | -1 | -3 | -2 | 29 | -2 | -19 | / | /
COc1cc(Cl)ccc1OCc1cc(C(=O)N2CCN(C)C(=O)[C@@H]2C)no1 | -92 | 2 | / | / | -3 | -4 | / | /
O=C(CNC(=S)N(Cc1ccccc1)Cc1cccnc1)NCCN1CCOCC1 | 6 | 4 | 0 | 1 | 2 | 1 | / | /
Cc1cccc(C(=O)N[C@H](C(=O)Nc2nnc(C3CC3)s2)C(C)C)c1 | 15 | 4 | -4 | -9 | 2 | 22 | / | /
O=C(Nc1ccc(OC(F)(F)F)cc1)C1CCCN(S(=O)(=O)c2cccnc2)C1 (stereo unspecified) | 49 | -9 | 1 | 2 | 0 | 2 | -19 | -12
O=C(O)c1ccc(/C=N\Nc2ccc(S(=O)(=O)N3CCOCC3)cc2[N+](=O)[O-])cc1 | -4 | 19 | -2 | -1 | 2 | -1 | / | /
Cc1onc(-c2c(F)cccc2Cl)c1C(=O)Nc1nccs1 | -13 | -1 | 0 | 1 | -1 | -2 | / | /
Cc1ccc(NS(=O)(=O)c2ccc(-n3cccn3)cc2)cc1Cl | 4 | -3 | / | / | 2 | -4 | / | /
COc1ccc(N2CCN(C(=O)C3CCCN(S(=O)(=O)c4ccc5c(c4)oc(=O)n5C)C3)CC2)cc1 (stereo unspecified) | 10 | -4 | 0 | -4 | 1 | -2 | / | /
Cc1nc2ccc(NC(=O)c3cc(S(=O)(=O)N(C)c4ccccc4)ccc3Cl)cc2s1 | 80* | -2 | 0 | 7 | 1 | / | 91* | 80*
CC(NCCCOc1cccc2ccccc12)c1ccccc1 (stereo unspecified) | -11 | -6 | 0 | -8 | -2 | -16 | / | /
C=CCOC(=O)c1[nH]c2c(c1C)C(=O)CC(c1ccco1)C2 (stereo unspecified) | / | / | 3 | 28 | / | / | / | /
Cc1ccc(NC(=O)Cn2cc(C(=O)C3CC3)c3ccccc32)c(C)c1 | 13 | -3 | 2 | -5 | -1 | 5 | / | /
CCOC(=O)Nc1ccc2c(c1)C(=NNC(=S)NC)c1ccccc1-2 | 86* | 6 | / | / | -5 | -4 | -18 | -21
CC1(C(=O)Nc2ccc3[nH]ncc3c2)CCN1C(=O)Cc1ccc(-c2ccccc2)cc1 (stereo unspecified) | 53 | -2 | / | / | / | / | 78* | 65
C=CCN1C(=O)S/C(=C/c2ccc(Sc3nc4ccccc4[nH]3)o2)C1=O | 50 | 4 | -2 | -2 | -2 | -22 | 81* | 69
Cc1nnc(N/N=C/c2ccc(Br)cc2)n1N | 57 | 0 | 1 | -3 | 0 | 4 | -7 | 6
SMILES | NR2E3 ag-1 | MT1-MMP act inh | NR2E3 ag-2 | core dimer inh | DAGLB inh | Vif inh | NR2E3 ag conf | VP16 counter
O=C(COC(=O)CCNS(=O)(=O)c1ccccc1)NC(=O)c1ccccc1 | -28 | 1 | 2 | 4 | 3 | 17 | / | /
COc1cc(NC(=O)c2ccc(-c3ccc(F)c(F)c3)c3ccoc23)cc(OC)c1OC | -16 | -2 | / | / | / | -13 | / | /
COCCNC(=S)N(C)[C@H]1C[C@H]2c3cc(-c4ccccc4)ccc3CCN2C(=O)[C@H]1[C@H](C)O | -23 | 8 | / | / | 3 | -4 | / | /
O=C1OC[C@H](Cc2ccc3c(c2)OCO3)/C1=C\c1ccc2c(c1)OCO2 | 52 | -9 | 0 | 3 | -9 | -42 | 36 | 40
CCC1Sc2ccc(S(=O)(=O)Nc3ccc(OC)c(OC)c3)cc2NC1=O (stereo unspecified) | 88* | 4 | 0 | 0 | 2 | -3 | 81* | 57
O=C(Cn1nnc2ccccc21)NNC(=S)NC1CCCCC1 | -3 | 2 | -2 | -3 | 2 | 15 | / | /
CCN(CC(=O)Nc1cc(Cl)ccc1C)CC(=O)NC1CC1 | -10 | 2 | / | / | 3 | -7 | / | /
Cn1ncc(Cl)c1C(=O)N1CCN(c2ccc(Cl)c(Cl)c2)CC1 | 103* | 4 | 1 | -1 | 0 | -21 | 95* | 86*
CC(C)c1ccc(CNc2nc(NCC3CC3)nc3ccsc23)cc1 | 64 | 22 | / | / | / | -7 | 48 | 45
COc1ccccc1C(=O)Nc1nc(-c2ccc(S(=O)(=O)N3CCOCC3)cc2)cs1 | 92* | -10 | -2 | -25 | 0 | -10 | 89* | 63
COc1ccc(C(C#N)=Cc2ccc(N(C)CCC#N)cc2)cc1 | -138 | -13 | / | / | 0 | -11 | / | /

Screens from PubChem BioAssay.
